This series in a line: Toxicity liver stage against HepG2, at 10uM. It is filed as cell-based. Set-up: test concentration 10 uM, cell line HepG2-A16-CD81EGFP. The following applies: human, HepG2-A16-CD81EGFP cells; read-out: INHIBITION
The method, boiled down:
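Uninfected HepG2-A16-CD81EGFP cells, 3 × 10^3 per well, 1536-well, plated on prespotted compound at 10 μM final, parasite-free screening media added to match infected plates; puromycin 10 μM positive, DMSO 0.5% negative; run in parallel with 48 h PbLuc assay at 37 °C, 5% CO2; viability by CellTiter-Glo luminescence, normalized to controls.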

Our source for the cytotoxicity values is ChEMBL document CHEMBL4513216, “Probing the Open Global Health Chemical Diversity Library for Multistage-Active Starting Points for Next-Generation Antimalarials” (ACS Infect Dis, 2020).

As to `CNS(=O)(=O)c1cc(C(=O)NC2CCOc3ccccc32)cc(C)c1C` (stereo unspecified), the cytotoxicity at 10 µM amounted to 6.82%.

As for `CCCC(=O)Nc1cccc([C@H]2C[C@@H](NC(C)=O)CCO2)c1`, the cytotoxicity at 10 µM came to 5.09%. In the case of `CC(O)CN1CCC(CNCc2cccc(C(N)=O)c2)CC1` (stereo unspecified), the cytotoxicity at 10 µM was -8.99%. The figure for `COc1cccc(CNCC2(COc3cccnc3)C[C@@H](O)[C@@H](O)C2)c1` (stereo partly specified) is -5.57%; for `N#Cc1cc2n(n1)CCN(C(=O)CCc1c[nH]c3ccccc13)C2` it is -9.64%. In the case of `Cc1nc(NC(=O)NC2CC(=O)N(C)C2)nn1C` (stereo unspecified) it was -12.2%. The figure for `CN(C(=O)Nc1cccnc1)C1CCN(c2ccc(Cl)cc2)CC1` is -2.46%; for `COCC(c1cccc(C(F)(F)F)c1)N(C)C(=O)c1ccco1` (stereo unspecified) it is -9.07%. For `O=C(c1ccnnc1)N1C[C@H]2CCC[C@@]2(COCc2ccccn2)C1`, the cytotoxicity at 10 µM is -78.7%.

Consider `O=C(Cc1cccc(F)c1)NCCNCC1CNc2ccnn2C1` (stereo unspecified), for which the cytotoxicity at 10 µM was 2.04%.

Turning to `Cc1cccc(CN2CCCC(O)(CNCCN3CCCCC3)C2=O)c1` (stereo unspecified), the cytotoxicity at 10 µM stood at 1.02%. The figure for `CNC(=O)c1cc2c(nc1N(C)C)CCN(S(=O)(=O)CC(C)C)CC2` is -3.85%.

Take `Cc1cc(=O)n2nc(Oc3cccc(C(N)=O)c3)sc2n1`: the cytotoxicity at 10 µM is -7.88%. For `N#Cc1csc(CNCCOc2ccccc2)c1`, the cytotoxicity at 10 µM worked out at 8.35%. In the case of `COC(=O)c1cccn1C1CCN(C(=O)c2ccc(C)[nH]c2=O)CC1` it was -3.78%. The figure for `c1ccc(CCn2cc(-c3nc(CN4CCOCC4)no3)nn2)cc1` is 1.85%; for `CCNc1ccnc(N2CCCC(CCOC)(C(=O)O)C2)n1` (stereo unspecified) it is 2.84%; for `CCOCC(=O)N(Cc1ccccn1)Cc1ccccc1C` it is 3.21%.

Turning to `COC1(CNC(=O)c2cccc(C#N)c2)CCSC1` (stereo unspecified), the cytotoxicity at 10 µM was -7.93%.

In the case of `Cc1cc(N2CCC(n3cc(CN4CCC[C@@H]4CO)nn3)CC2)ccn1`, the cytotoxicity at 10 µM worked out at 4.9%. Consider `COc1cc(CNc2ccc(C)c(Cl)c2)ccc1OCC(N)=O`, for which the cytotoxicity at 10 µM worked out at 7.1%. In the case of `c1ccc(-n2cc(CNC3CCc4ncnn4C3)nn2)cc1` (stereo unspecified) it was -4.01%; in that of `O=C(c1cc(-n2cccn2)ccn1)N1CCOc2ccc(F)cc21`, 1.26%. `CN1C(=O)CCC12CCC(NC(=O)NCc1cccnc1)CC2` (stereo unspecified): the cytotoxicity at 10 µM is -99.8%. In the case of `CN(C)CCN(Cc1ccccc1)C(=O)CN1CCCNC1=O`, the cytotoxicity at 10 µM amounted to 1.42%. The figure for `CNC(=O)CN1CCOCC12CCN(CCc1ccccc1)CC2` is -76.8%. The figure for `Cc1ccccc1-n1cc(-c2ccnc(N3CCCC(CN)C3)n2)cn1` (stereo unspecified) is 1.34%.

For the compound `O=C(CCc1cccs1)N1CCC(Nc2cccnn2)CC1`, the cytotoxicity at 10 µM was -10.5%. The figure for `O=C(c1cccnc1O)N1CCCC2(C=Cc3ccccc3O2)CC1` (stereo unspecified) is 9.02%; for `Cc1[nH]c2c(F)cccc2c1CC(=O)NCCCNc1cccnc1` it is 1.56%. In the case of `NC(=O)N1CC[C@@H]2O[C@H](COCC(=O)N3CCCC3)CC[C@@H]21` it was -1.49%; in that of `COc1ccc(CC(=O)N2CCCC(n3cccn3)C2)cc1F` (stereo unspecified), -4.62%; in that of `CC(C)CN1C[C@@H]2OCC(=O)N(c3ccccc3)[C@@H]2C1`, 1.08%. The figure for `Cc1nc2cc(O)nn2c(C)c1CCC(=O)N(C)Cc1ccccc1` is -141%; for `CN(C)c1ncccc1CNS(=O)(=O)c1cc(F)ccc1F` it is 5.67%; for `Cc1nc(N2CCN(C)CC2)ncc1C(=O)N1CC(C)(C)C(C)(O)C1` (stereo unspecified) it is 18.5%. For `COCc1cc(CNC(=O)c2c(C)cc(C)[nH]c2=O)n[nH]1`, the cytotoxicity at 10 µM was -4.69%. Regarding `CCN(C)CC(=O)N1CCc2nc(NC)nc(C(=O)N3CCCC3)c2C1`, the cytotoxicity at 10 µM is -120%. For `CC(C)CC(=O)Nc1ccc(Oc2ccsc2C(=O)O)cc1`, the cytotoxicity at 10 µM is 7.66%. The figure for `O=C(COCC(=O)N(c1ccccc1)c1ccccc1)N1CCOCC1` is 1.64%; for `CCc1cnc(C)nc1NCCN1CCOCC1` it is -2.66%; for `COCCNC(=O)[C@H]1CN(Cc2sccc2C)C[C@H]2OCC[C@@H]12` it is 2.05%. The figure for `CCc1ccc(C(=O)N2CCCC2c2nnc3n2CCCCC3)o1` (stereo unspecified) is 10.9%; for `Cc1cc(CN2CC[C@H]3[C@H]2CCN3C)oc1C` it is -0.655%.

Regarding `Cn1cc(CN2CCCC23CCN(C(=O)c2ccsc2)CC3)cn1`, the cytotoxicity at 10 µM worked out at 0.993%. The figure for `Cn1nc(CN2CCCCC(N)C2)c2c(Cl)cccc21` (stereo unspecified) is -5.99%; for `Cc1csc(C2CCCCN2C(=O)CCCn2cccn2)n1` (stereo unspecified) it is -0.89%. The figure for `Cc1cc(C[C@@H]2COC[C@@H]2NC(=O)CN2CCc3ccccc3C2)on1` is 6.7%; for `COc1ccc(CCNC(=O)C(C)Nc2cccc(C)c2C)cc1` (stereo unspecified) it is -5.91%. The figure for `Cc1ccc(CN2C[C@H](OCCN(C)C)[C@H]3COC[C@H]32)o1` is 1.6%. For the compound `Cc1cc2c(=O)n3c(nc2s1)CCN(C(=O)c1ccnn1C(C)C)CC3`, the cytotoxicity at 10 µM is -6.46%. In the case of `Cc1nccc(N2CCCC2CCNS(C)(=O)=O)n1` (stereo unspecified) it was 0.146%.

Consider `c1ccc(-n2cc(CNCC3CCCN3c3cccnn3)cn2)cc1` (stereo unspecified), for which the cytotoxicity at 10 µM is -8.85%. Turning to `CNC(=O)C1CCN(S(C)(=O)=O)CC1`, the cytotoxicity at 10 µM is -4.81%. The figure for `O=C(CCS(=O)(=O)C1CCCC1)NCCc1cccc(O)c1` is -3.09%; for `COCCCN1CCC(NC(=O)C(C)C)CC1` it is -11.9%; for `Cc1nc(C)n(CC2CCCN(Cc3nc(C)c(C)o3)C2)n1` (stereo unspecified) it is -2.68%. The figure for `CN(C)C(=O)c1ccccc1NC(=O)N[C@@H]1c2ccccc2C[C@@H]1O` is -43.1%; for `CC1CCN(S(=O)(=O)NCc2ccccc2Cn2cccn2)CC1` it is 7.4%. In the case of `Cc1ccccc1CN(CC(=O)O)C(=O)COCC1CC1` it was -1.92%; in that of `CN(C)C(=O)C1CN(Cc2ccc(C#N)cc2)c2ccccc2O1` (stereo unspecified), 6.47%; in that of `COc1cn(-c2ccccc2)nc1C(=O)NCCN1CCCC(C)C1` (stereo unspecified), 2.12%. As for `CCc1nnc(CN(C)C(=O)CN2CC(c3ccccc3)CC2=O)o1` (stereo unspecified), the cytotoxicity at 10 µM is -2.96%. Consider `CN(C)[C@@H]1CO[C@H](CNC(=O)c2cccs2)[C@H]1O`, for which the cytotoxicity at 10 µM is -1.37%. In the case of `O=c1ccc(-c2cccs2)nn1CN1CCCCCC1` it was -5.51%; in that of `CCOc1cc(C(=O)N2CCCC(n3nc(C)nc3C)C2)ccn1` (stereo unspecified), -5.99%; in that of `CCOC(=O)[C@H]1[C@@H](O)C(=O)N(C)C12CCN(C(=O)c1ccccc1)CC2`, -6.53%.

As to `CC(C)=CCC1(CO)CCCN(S(=O)(=O)N2CCCC2)C1` (stereo unspecified), the cytotoxicity at 10 µM was -3.38%.

For the compound `CNC(=O)Nc1cc(-c2ccccc2C)nn1CCO`, the cytotoxicity at 10 µM is 7%. In the case of `Fc1cnc(N2CCOC3(CCN(Cc4cccs4)CC3)C2)nc1` it was 0.73%; in that of `COCCCNC(=O)Cc1cc(-c2ccccc2)on1`, -7.39%. The figure for `CC(=O)NCCNC(=O)CN1CCOC(Cn2cccn2)C1` (stereo unspecified) is -7.6%; for `Cc1n[nH]cc1CNCc1cccc(OCC(F)(F)F)c1` it is 2.75%. The figure for `CC(C)C1CN(C(=O)c2ccc3nccnc3c2)CCS1` (stereo unspecified) is 5.02%. Consider `CC(c1nc(C(C)(C)C)no1)S(=O)(=O)CC(=O)N1CCCC1` (stereo unspecified), for which the cytotoxicity at 10 µM was -2.21%. The figure for `Cc1nc(CN2CCCC(N(C)Cc3nc(C)c(C)o3)C2)no1` (stereo unspecified) is -6.6%; for `O=C(CSC1=NS(=O)(=O)c2cc(Cl)ccc2N1)c1ccccc1` it is 13.6%; for `O=c1[nH]cc(N2CCCCCC2)c(=O)[nH]1` it is 3.46%. In the case of `CCc1nc(C2CCCN2C(=O)c2ccc(=O)n(CC)n2)no1` (stereo unspecified) it was 2.72%; in that of `CC(=O)Nc1cccc([C@H]2C[C@@H](NC(C)=O)CCO2)c1`, -0.825%. The figure for `CC(C)NC(=O)CCNC(=O)Nc1ccc(-n2cncn2)c(F)c1` is 0.485%; for `CN(C)C(=O)COC[C@]12COC[C@H]1CN(CC1CCC1)C2` it is -6.07%; for `COc1cccc(OCC2CCCN(c3cc(C(N)=O)ccn3)C2)c1` (stereo unspecified) it is 2.13%. `CCN1CCC2(CC1)CC(NCc1cccs1)c1ccccc1O2` (stereo unspecified): the cytotoxicity at 10 µM was -11.6%.

On to `CCC(O)CN1CCN(C(=O)Cc2cc(C)ccc2OC)CC1` (stereo unspecified), for which the cytotoxicity at 10 µM was -30.9%. The figure for `Cc1cc(C)c(C(=O)N(C)CCN(C)C(=O)c2[nH]c(C)cc2C)[nH]1` is -1.91%; for `CC(=O)N1N=C(c2ccccc2)OC1C(=O)NCCN(C(C)C)C(C)C` (stereo unspecified) it is 0.238%; for `CC(C)(C)Cc1noc2ncc(C(=O)N3CCCSCC3)cc12` it is -20.5%.

In the case of `Cc1nnc(CN2CCOC(c3ccc(Cl)c(Cl)c3)C2)o1` (stereo unspecified), the cytotoxicity at 10 µM is -1.11%. The figure for `COC(=O)CCCNC(=O)N1CCc2c(F)ccc(F)c2C1` is -11.2%; for `C[C@@H]1CN(c2nc(N)nc3c2CCC3)CC[C@@]1(O)C1CCC1` it is 36.9%. Take `COc1c(CNCc2ccc(Cn3cccn3)cc2)c(C)nn1C`: the cytotoxicity at 10 µM came out at 35.5%. The figure for `Cc1oc(-c2nc(C#N)c(NCC(C)C)o2)cc1S(=O)(=O)N1CCCC1` is 13.1%. As to `O=C(NC1CCC1)C1CCC2(CN(C(=O)c3ccno3)C2)O1` (stereo unspecified), the cytotoxicity at 10 µM is -134%. The figure for `O=C([C@H]1CC[C@@H]2[C@@H](CCN2C2CCCCC2)O1)N1CCOCC1` is 7.19%; for `CC(C)n1cnnc1SCCN(C)c1ccccc1` it is 2.96%.
